In ChEMBL document CHEMBL1154067, “Antiviral and cytotoxic activities of aminoarylazo compounds and aryltriazene derivatives” (Bioorg Med Chem, 2009):
Calls of active or inactive are those of the source.

Experiments:
MT4 = experiment: Cytotoxicity against human MT4 cells after 96 hrs by MTT assay; format: cell-based; conditions: mt4, 96 h
Outline: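 Exponentially growing mock-infected MT-4 seeded at 1 × 10^5 cells/mL in RPMI-1640 with 10% FCS, penicillin and streptomycin. Incubated with or without serial compound dilutions at 37 °C, 5% CO2. Viability by MTT after 96 h. CC50 = concentration reducing viability 50%.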

[1] = Cytotoxicity against MDBK cells after 48 to 96 hrs by MTT assay; format: cell-based, Bos taurus; conditions: cattle, mdbk
Outline: (§1)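 Mock-infected cells in maintenance medium, MDBK at 6 × 10^5 and BHK at 1 × 10^6 cells/mL initial density, with or without serial compound dilutions. Run in parallel with antiviral assays. Viability by MTT after 48–96 h at 37 °C, 5% CO2. CC50 = concentration reducing viability 50%.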

[2] = system: Bovine viral diarrhea virus 1; experiment: Antiviral activity against Bovine viral diarrhea virus infected in MDBK cells assessed as inhibition of virus-induced cytopathicity after 3 to 4 days by MTT assay; format: functional, organism-based; conditions: Bovine viral diarrhea virus isolates and strains
Yellow fever virus = experiment: Antiviral activity against Yellow fever virus infected in BHK-21 cells assessed as inhibition of virus-induced cytopathicity after 3 to 4 days by MTT assay; format: functional, organism-based
[3] = system: Mammalian orthoreovirus 1; experiment: Antiviral activity against Reovirus-1 infected in BHK-21 cells assessed as inhibition of virus-induced cytopathicity after 3 to 4 days by MTT assay; format: functional, organism-based; conditions: Mammalian orthoreovirus 1, BHK-21
Outline: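 BHK-21 cells seeded at 5 × 10^4 cells/well, grown overnight to confluent monolayers at 37 °C in 5% CO2, then infected at m.o.i. 0.01 in serum-free medium. One hour later, MEM Earle's with 1% final inactivated FCS added, with or without serial compound dilutions. Viability read by MTT after 3–4 days at 37 °C. EC50 is the concentration giving 50% protection from cytopathogenicity.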

Vero = experiment: Cytotoxicity against african green monkey Vero 76 cells by crystal violet staining; format: cell-based; conditions: chlorocebus sabaeus, vero
Outline: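 Mock-infected Vero 76 seeded at 4 × 10^5 cells/mL, run in parallel with plaque assays, with or without serial compound dilutions. Cell number of monolayers determined by crystal violet staining. CC50 = concentration reducing viable cell number 50%.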

Coxsackievirus B2 = experiment: Antiviral activity against Coxsackie virus type B2 virus infected in african green monkey Vero-76 cells after 3 days by plaque reduction assay; format: functional, organism-based; conditions: Enterovirus B, Vero 76, 72 h
Outline: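 Vero 76 cells seeded at 2 × 10^5 cells/well, grown overnight to confluence at 37 °C in 5% CO2, then infected at 50–100 PFU/well. Unadsorbed virus removed. Overlay of DMEM with 1% inactivated FCS and 0.75% methylcellulose, with or without serial compound dilutions. After 3 days at 37 °C, fixed and stained with crystal violet in PBS/50% ethanol; plaques counted. EC50 is the concentration reducing plaque number by 50%.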

[4] = system: Respiratory syncytial virus; experiment: Antiviral activity against Respiratory syncytial virus A2 infected in Vero-76 cells after 5 days by plaque reduction assay; format: functional, organism-based; conditions: human respiratory syncytial virus, A2, Vero 76, 120 h
Human alphaherpesvirus 1 = experiment: Antiviral activity against HSV1 infected in Vero-76 cells after 3 days by plaque reduction assay; format: functional, organism-based; conditions: Human alphaherpesvirus 1, Vero 76, 72 h
[5] = Cytotoxicity against hamster BHK21 cells assessed as reduction in cell viability after 48 to 96 hrs by MTT assay; format: cell-based, Mesocricetus auratus, BHK-21; conditions: bhk-21; outline: as §1
Poliovirus 1 = experiment: Antiviral activity against Human poliovirus 1 strain Sabin after 2 days by plaque reduction assay; format: functional; conditions: for EC50: Enterovirus C, 48 h
[6] = system: Human immunodeficiency virus 1; experiment: Antiviral activity against HIV1 infected in human MT4 cells assessed as inhibition of virus-induced cytopathicity after 4 days by MTT assay; format: functional, organism-based
[7] = system: Vesicular stomatitis virus; experiment: Antiviral activity against Vesicular stomatitis virus after 2 days by plaque reduction assay; format: functional, organism-based
Vaccinia virus = experiment: Antiviral activity against Vaccinia virus after 3 days by plaque reduction assay; format: functional, organism-based; conditions: Orthopoxvirus vaccinia

Compound	CC50 (MT4) [µM]	CC50 [1] [µM]	EC50 [2] [µM]	EC50 (Yellow fever virus) [µM]	EC50 [3] [µM]	CC50 (Vero) [µM]	EC50 (Coxsackievirus B2) [µM]	EC50 [4] [µM]	EC50 (Human alphaherpesvirus 1) [µM]	CC50 [5] [µM]	EC50 (Poliovirus 1) [µM]	inhibition [6]	Activity [7]	Activity (Vaccinia virus)	Activity (Poliovirus 1)
Cc1ccc(/N=N/N(C)c2ccccc2)cc1	45	> 100	> 100	> 100	> 100	58	> 58	> 58	> 58	> 100	> 58	inactive	inactive	inactive	–
CN(C)CCCN(/N=N/c1ccc([N+](=O)[O-])cc1)c1ccccc1	20	39	≥ 39	≥ 36	> 36	40	> 40	> 40	> 40	36	> 40	inactive	inactive	inactive	–
c1ccc(/N=N/c2ccc(NC[C@@H]3CCCN4CCCC[C@H]34)c3c2CCCC3)cc1	100	> 100	30	≥ 100	> 100	80	> 80	> 80	> 80	> 100	–	inactive	inactive	inactive	inactive
Fc1ccc(F)c(/N=N/c2ccc(NC[C@@H]3CCCN4CCCC[C@H]34)c3c2CCCC3)c1	40	64	> 64	> 38	> 38	80	> 80	> 80	> 80	38	–	inactive	inactive	inactive	inactive
CN(C)CCCNc1ccc(/N=N/c2cc(F)ccc2F)cc1	16	59	9	12	> 33	30	> 30	> 30	12	33	–	inactive	inactive	inactive	inactive
c1ccc(/N=N/Nc2ccccc2)cc1	–	–	> 100	> 100	> 100	–	> 90	≥ 90	> 90	–	> 90	inactive	inactive	inactive	–
CCCN(CCC)CCSc1n[nH]c2c3ccccc3nc-2n1	–	–	0.03	–	–	–	–	–	–	–	–	–	–	–	–
CN(C)CCCN(/N=N/c1cccc([N+](=O)[O-])c1)c1ccccc1	14	37	> 37	24	> 54	40	> 40	> 40	30	54	> 40	inactive	inactive	inactive	–
Brc1ccc(Cn2ccc3nc(-c4ccccc4)nc-3c2)cc1	–	–	0.03	–	–	–	–	–	–	–	–	–	–	–	–
Fc1ccc(/N=N/c2ccc(NC[C@@H]3CCCN4CCCC[C@H]34)c3c2CCCC3)c(F)c1	51	11	> 11	> 9	> 9	15	> 15	> 15	> 15	9	–	inactive	inactive	inactive	inactive
CN(C)CCCNc1ccc(/N=N/c2ccccc2)cc1	17	58	1.6	≥ 31	> 31	30	> 30	25	> 30	31	–	inactive	inactive	inactive	inactive
FC(F)(F)c1cccc(N/N=N/c2ccccc2)c1	> 100	> 100	> 100	≥ 100	> 100	15	8	3	> 15	> 100	> 15	inactive	inactive	inactive	–
Cc1ccc(/N=N/c2ccc(NCCCN(C)C)cc2)cc1	17	> 100	> 100	> 100	> 100	50	> 50	> 50	> 50	> 100	–	inactive	inactive	inactive	inactive
O=c1cnn([C@@H]2O[C@H](CO)[C@@H](O)[C@H]2O)c(=O)[nH]1 [6-AZAURIDINE]	–	> 100	> 100	–	> 100	20	> 20	–	> 20	> 100	> 20	–	–	–	–
COc1c(C)c2c(c(O)c1C/C=C(\C)CCC(=O)O)C(=O)OC2 [MYCOPHENOLIC ACID]	0.2	42	> 42	> 100	> 100	≥ 13	> 13	0.6	> 13	> 100	> 13	–	–	–	–
Cn1c2cc(N3CCN(c4ccccn4)CC3)c(N)cc2c(=O)c2c(O)cc(O)cc21	–	–	0.6	–	–	–	–	–	–	–	–	–	–	–	–
O=[N+]([O-])c1ccc(/N=N/N2CCCC2)cc1	≥ 100	> 100	–	> 100	> 100	90	> 90	60	> 90	≥ 100	15	inactive	inactive	inactive	–
Brc1ccc(/N=N/N2CCCCC2)cc1	> 100	> 100	–	> 100	> 100	> 100	25	73	> 100	> 100	> 100	inactive	inactive	inactive	–
O=[N+]([O-])c1cccc(/N=N/N2CCCC2)c1	66	> 100	–	> 42	> 42	80	> 80	8	> 80	42	30	inactive	inactive	inactive	–
c1ccc(/N=N/N2CCCC2)cc1	> 100	> 100	–	> 100	> 100	> 100	> 100	≥ 100	> 100	≥ 100	> 100	inactive	inactive	inactive	–
NCCCC[C@H](N)C(=O)Nc1cccc(-c2ccc(NC(=O)Nc3nc4ccccc4s3)nc2)c1	–	–	0.6	–	–	–	–	–	–	–	–	–	–	–	–
Brc1cccc(/N=N/N2CCCCC2)c1	> 100	> 100	–	> 100	> 100	85	> 85	> 85	> 85	> 100	> 85	inactive	inactive	inactive	–
